# Source: ChEMBL document CHEMBL1128665, “Design, synthesis, and structure-activity relationship of novel dinucleotide analogs as agents against herpes and human immunodeficiency viruses” (J Med Chem, 1995)
# B1: Adenosine deaminase (Bos taurus), P56658 (protein)
# chain: MAQTPAFNKPKVELHVHLDGAIKPETILYYGRKRGIALPADTPEELQNIIGMDKPLSLPEFLAKFDYYMPAIAGCREAVKRIAYEFVEMKAKDGVVYVEVRYSPHLLANSKVEPIPWNQAEGDLTPDEVVSLVNQGLQEGERDFGVKVRSILCCMRHQPSWSSEVVELCKKYREQTVVAIDLAGDETIEGSSLFPGHVKAYAEAVKSGVHRTVHAGEVGSANVVKEAVDTLKTERLGHGYHTLEDATLYNRLRQENMHFEVCPWSSYLTGAWKPDTEHPVVRFKNDQVNYSLNTDDPLIFKSTLDTDYQMTKNEMGFTEEEFKRLNINAAKSSFLPEDEKKELLDLLYKAYGMPSPASAEQCL
# How the values were obtained:
# [1] = compound: COC(=O)C(C)NP(=O)(CCOCn1cnc2c(N)ncnc21)O[C@H]1[C@H](O)[C@H](n2cnc3c(N)ncnc32)O[C@@H]1CO; assay: Km value was determined by competitive inhibition of Adenosine deaminase No reaction at 1500 uM
# [2] = compound: Nc1ncnc2c1ncn2COCCP(=O)(O)O; assay: (§1) Km value was determined by competitive inhibition of Adenosine deaminase
# How it was run: (§2)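 Deamination rates of the nucleoside or nucleotide substrates were followed with calf mucosal adenosine deaminase (EC 3.5.4.4) in buffer solution. Km and Vmax, expressed relative to ara-A, were derived from these rates.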
# [3] = compound: Nc1ncnc2c1ncn2COCCP(=O)(O)O[C@H]1[C@H](O)[C@H](n2cnc3c(N)ncnc32)O[C@@H]1CO; assay: as §1; how it was run: as §2
# [4] = compound: Nc1ncnc2c1ncn2COCCO; assay: as §1; how it was run: as §2
# [5] = compound: Nc1ncnc2c1ncn2[C@@H]1O[C@H](CO)[C@@H](O)[C@H]1O; assay: as §1; how it was run: as §2
protein,measurement,setting,value
B1,Km,[1],No reaction
same,Km,[2],248 µM
same,Km,[3],166 µM
same,Km,[4],138 µM
same,Km,[5],45.3 µM
